Consider 10 compounds from ChEMBL document CHEMBL4118202, “Chiral analogues of (+)-cyclazosin as potent α1B-adrenoceptor selective antagonist” (Bioorg Med Chem, 2018).

The first experiment concerns the target T1, Alpha-1D adrenergic receptor (Rattus norvegicus) (UniProt P23944).
T1 sequence (whole entry): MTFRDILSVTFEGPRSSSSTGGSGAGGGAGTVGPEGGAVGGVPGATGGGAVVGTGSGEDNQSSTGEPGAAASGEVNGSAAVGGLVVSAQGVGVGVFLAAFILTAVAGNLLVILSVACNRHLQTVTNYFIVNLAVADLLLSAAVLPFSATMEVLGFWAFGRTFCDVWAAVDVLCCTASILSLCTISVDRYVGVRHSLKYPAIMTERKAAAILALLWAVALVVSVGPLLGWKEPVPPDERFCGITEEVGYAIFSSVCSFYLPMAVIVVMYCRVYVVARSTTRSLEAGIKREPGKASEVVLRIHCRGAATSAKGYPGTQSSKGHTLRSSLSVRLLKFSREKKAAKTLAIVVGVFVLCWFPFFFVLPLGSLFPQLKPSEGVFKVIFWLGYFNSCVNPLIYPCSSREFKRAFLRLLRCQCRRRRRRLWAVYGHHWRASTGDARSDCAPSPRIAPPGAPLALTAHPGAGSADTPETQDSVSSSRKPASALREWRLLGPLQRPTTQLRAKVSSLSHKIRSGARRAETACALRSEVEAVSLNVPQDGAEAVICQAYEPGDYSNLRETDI
The experiment is described as follows: Antagonist activity at alpha1D adrenergic receptor in Wistar rat thoracic aorta assessed as inhibition of noradrenaline-induced contraction measured after 30 mins in presence of cocaine hydrochloride and beta-adrenoceptor blocker propranolol hydrochloride. The format is functional.
Settings: not given
The procedure, abridged: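 Helical thoracic aorta strips, endothelium removed (checked by loss of acetylcholine relaxation), in Krebs at 1 g, equilibrated ≥2 h. Isometric cumulative noradrenaline curves at 1 h intervals; the second served as control, the third followed 30 min antagonist.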
As a reminder, the pKb is the negative decadic logarithm of the Kb, by convention in mol/L. Consider `CCCN(CCC)c1nc(N2CCN(C(=O)c3ccco3)[C@H]3CCCC[C@H]32)nc2cc(OC)c(OC)cc12`, for which the negative-log Kb (pKb) came to 6.22.
Same read-out and setting: as for `COc1cc2nc(N3CCN(C(=O)C4COc5ccccc5O4)[C@H]4CCCC[C@H]43)nc(N)c2cc1OC` (single isomer, unassigned; (-)) [CYCLODOXAZOSIN], the figure is 7.1.

The next experiment has as its target T2, Alpha-1B adrenergic receptor (Rattus norvegicus, UniProt P15823).
T2 sequence (P15823 whole entry): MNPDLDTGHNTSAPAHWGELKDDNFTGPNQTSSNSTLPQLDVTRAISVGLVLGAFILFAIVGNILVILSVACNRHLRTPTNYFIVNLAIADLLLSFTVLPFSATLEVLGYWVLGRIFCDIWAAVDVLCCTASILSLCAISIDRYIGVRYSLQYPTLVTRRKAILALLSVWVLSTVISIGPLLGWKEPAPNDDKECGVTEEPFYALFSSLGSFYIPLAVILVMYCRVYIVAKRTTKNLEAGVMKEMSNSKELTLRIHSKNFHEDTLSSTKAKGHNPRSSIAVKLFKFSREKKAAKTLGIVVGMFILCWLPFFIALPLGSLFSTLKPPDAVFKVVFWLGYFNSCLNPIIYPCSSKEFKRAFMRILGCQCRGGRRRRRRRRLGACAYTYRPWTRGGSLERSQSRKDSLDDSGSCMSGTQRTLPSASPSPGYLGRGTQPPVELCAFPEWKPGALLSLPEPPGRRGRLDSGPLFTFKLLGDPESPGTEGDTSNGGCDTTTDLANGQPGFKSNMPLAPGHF
The experiment is described as follows: Antagonist activity at alpha1B adrenergic receptor in Wistar rat spleen assessed as inhibition of phenylephrine-induced contraction incubated for 30 mins in presence of beta-adrenoceptor blocker propranolol hydrochloride. Conditions: read-out: pA2 (converted). Format: functional. The method, boiled down:
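Spleen bisected longitudinally into strips in Krebs with propranolol 4 μM, held at 1 g and equilibrated 2 h. Two isometric cumulative phenylephrine curves, each followed by 30 min washing. Third curve after 30 min vehicle or antagonist. Potency as pA2 (Schild) or pKB at one concentration (van Rossum). Responses as % of control maximum; n ≥ 4.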
For `COc1cc2nc(N3CCN(C(C)=O)[C@@H]4CCCC[C@@H]43)nc(N)c2cc1OC`, the Kb was 0.617 nM.
For `COc1cc2nc(N3CCN(C(=O)COc4c(OC)cccc4C(C)C)[C@H]4CCCC[C@H]43)nc(N)c2cc1OC`, the Kb was 191 nM.
Regarding `COc1cc2nc(N3CCN(C(=O)OCc4ccccc4)[C@@H]4CCCC[C@@H]43)nc(N)c2cc1OC`, the Kb is 1.82 nM.
On the same count and under the same terms, the figure for `COc1cc2nc(N3CCN(C(C)=O)[C@H]4CCCC[C@H]43)nc(N)c2cc1OC` is 3.02 nM.

The target in a further experiment is T3, Alpha-1A adrenergic receptor (Rattus norvegicus) (UniProt P43140).
T3 sequence (whole entry): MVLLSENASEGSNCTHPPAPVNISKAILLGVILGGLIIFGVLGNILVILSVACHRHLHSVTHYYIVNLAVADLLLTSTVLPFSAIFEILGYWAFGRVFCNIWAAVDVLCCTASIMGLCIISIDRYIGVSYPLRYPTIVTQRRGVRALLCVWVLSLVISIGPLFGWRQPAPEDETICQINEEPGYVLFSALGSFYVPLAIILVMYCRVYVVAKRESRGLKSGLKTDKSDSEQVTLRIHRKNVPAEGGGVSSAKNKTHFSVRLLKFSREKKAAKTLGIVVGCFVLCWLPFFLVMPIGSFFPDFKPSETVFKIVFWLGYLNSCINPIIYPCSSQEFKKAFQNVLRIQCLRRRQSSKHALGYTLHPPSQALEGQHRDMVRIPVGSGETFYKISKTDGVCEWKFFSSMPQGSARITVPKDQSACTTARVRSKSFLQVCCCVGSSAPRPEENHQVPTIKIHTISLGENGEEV
The experiment is described as follows: Antagonist activity at alpha1A adrenergic receptor in Wistar rat prostatic rat vas deferens assessed as inhibition of noradrenaline-induced contraction preincubated for 30 mins followed by noradrenaline addition measured after 45 mins in presence of cocaine hydrochloride. Format: functional.
Settings: not given
The method, boiled down: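 Prostatic rat vas deferens, 2 cm portions, held at 0.35 g in Tyrode (pH 7.4, 37 °C, 95% O2/5% CO2). Cocaine 10 μM added 20 min before the agonist. Tissue equilibrated 45 min and primed twice with 10 μM noradrenaline. Isotonic cumulative noradrenaline curves were run before and after 30 min antagonist. pA2 came from Schild plots (≥3 concentrations); otherwise pKB (van Rossum). n ≥ 4.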
Consider `CCCCCC(=O)N1CCN(c2nc(N)c3cc(OC)c(OC)cc3n2)[C@@H]2CCCC[C@@H]21`, for which the pKb amounted to 7.06.
As for `CCCN(CCC)c1nc(N2CCN(C(=O)c3ccco3)[C@@H]3CCCC[C@@H]32)nc2cc(OC)c(OC)cc12`, the negative-log Kb (pKb) turned out to be 7.02.
In the case of `CCCN(CCC)c1nc(N2CCN(C(=O)c3ccco3)[C@H]3CCCC[C@H]32)nc2cc(OC)c(OC)cc12`, the pKb amounted to 5.89.
Take `COc1cc2nc(N3CCN(C(=O)Cc4ccc5ccccc5c4)[C@H]4CCCC[C@H]43)nc(N)c2cc1OC`: the pKb turned out to be 6.56.
Regarding `COc1cc2nc(N3CCN(C(=O)C(C)(C)C)[C@H]4CCCC[C@H]43)nc(N)c2cc1OC`, the pKb turned out to be 7.17.

The target of a further experiment is T4, Alpha-1D adrenergic receptor (Homo sapiens, UniProt P25100).
T4 sequence (P25100 whole entry): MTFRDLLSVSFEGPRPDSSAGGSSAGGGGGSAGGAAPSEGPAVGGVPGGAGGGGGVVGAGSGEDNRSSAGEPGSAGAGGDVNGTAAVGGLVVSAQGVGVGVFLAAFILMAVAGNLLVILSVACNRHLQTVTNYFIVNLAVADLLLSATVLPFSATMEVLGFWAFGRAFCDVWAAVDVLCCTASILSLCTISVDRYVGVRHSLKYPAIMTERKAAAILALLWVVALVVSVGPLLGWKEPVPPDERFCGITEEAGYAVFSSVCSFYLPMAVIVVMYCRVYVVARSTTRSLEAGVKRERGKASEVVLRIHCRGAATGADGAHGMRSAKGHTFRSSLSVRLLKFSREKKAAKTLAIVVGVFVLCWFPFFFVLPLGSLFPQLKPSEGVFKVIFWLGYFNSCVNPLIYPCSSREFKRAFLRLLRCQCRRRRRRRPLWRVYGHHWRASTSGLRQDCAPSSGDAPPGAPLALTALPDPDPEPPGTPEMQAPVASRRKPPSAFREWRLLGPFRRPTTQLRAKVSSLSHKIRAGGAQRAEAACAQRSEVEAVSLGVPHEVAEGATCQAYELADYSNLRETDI
Briefly: Binding affinity to alpha1D adrenergic receptor (unknown origin).
Settings: not given
As a reminder, the Ki is a measure of affinity in units of concentration, obtained from inhibition or displacement. Compound `COc1cc2nc(N3CCN(C(=O)C4COc5ccccc5O4)[C@H]4CCCC[C@H]43)nc(N)c2cc1OC` (single isomer, unassigned; (-)) [CYCLODOXAZOSIN] gave a Ki of 3.89 nM.
